Series [1] concerns Enterococcus. Nature of the series: In vitro antimicrobial activity against Vancomycin resistant enterococcus strain BM4147. In kind it is functional. Summed up:
(§1)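 Broth microdilution MIC per NCCLS M7-A4. Compounds dissolved fresh in DMSO as 10 mM stock, then diluted in BHI medium for VRE (BM4147, UCD3) or Mueller-Hinton medium for MRSA. Seven 1:2 serial dilutions gave test concentrations of 45.5 to 0.7 μM. MIC read by visual inspection of wells after 2 days.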

Series [2] is described as follows: Toxicity assessed in human T-cells using a colorimetric cell proliferation assay. In kind it is cell-based. The procedure, abridged: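 CCRF-CEM human leukemia T-cells in RPMI-1640 with 10% FBS and gentamicin 0.1 mg/mL, seeded at 4 × 10^4 cells/well. Compound added at start at 50, 25, 12.5 and 6.3 μM. WST-1 cleavage read by absorbance at 440 nm at 24, 48 and 72 h. Value reported as lowest % of no-compound control, typically 72 h at 50 μM. At least triplicate.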

The test system of another series is Nucleic Acid. Nature of the series: Changes in the DNA melting temperature of an AT-rich dodecamer (CGATTATTAAGC) (GCTTAATAATCG) upon binding of an equimolar amount of compound. In kind it is nucleic-acid assay. Summed up:
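Melting monitored by UV absorbance at 260 nm in 10 mM HEPES pH 7.2, 0.1 mM EDTA, 50 mM NaCl. 12-bp AT-rich oligo at 5 μM mixed with compound at equimolar ratio. Temperature ramped 15 to 95 °C at 0.2 °C/min. Tm by derivative method, checked by hyperchromicity. ΔTm is Tm with compound minus Tm without. At least duplicate.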

A further series deals with Staphylococcus aureus. Nature of the series: In vitro antimicrobial activity against Methicillin resistant Staphylococcus aureus. In kind it is functional. Summed up:
as §1

Series [3] concerns Enterococcus. Nature of the series: In vitro antimicrobial activity against Vancomycin resistant enterococcus strain UCD-3. The format is functional. The procedure, abridged: as §1

These results are taken from ChEMBL document CHEMBL1135717, “Minor groove DNA binders as antimicrobial agents. 1. Pyrrole tetraamides are potent antibacterials against vancomycin resistant Enterococci [corrected] and methicillin resistant Staphylococcus aureus” (J Med Chem, 2002).

Molecules are shown by their SMILES. In brackets after ≈: the same amount, converted by molar mass.

As to `CCCn1cc(NC(=O)c2ccc(C(=O)Nc3cc(C(=O)NCCC(=N)N)n(CCC)c3)cc2)cc1C(=O)NCCC(=N)N`, the values for the MIC against Enterococcus [1], against Staphylococcus aureus and against Enterococcus [3] were 5.6 µM (≈ 3.39 µg/mL), 11.1 µM (≈ 6.71 µg/mL) and 5.6 µM (≈ 3.39 µg/mL), respectively. The NCC in series [2] was 61%. Moreover, the ΔTm with Nucleic Acid came to 29.

As to `Cn1cc(NC(=O)c2ccc(C(=O)Nc3cc(C(=O)NCCC(=N)N)n(C)c3)cc2)cc1C(=O)NCCC(=N)N`, the MIC against Enterococcus [1] was 22.2 µM (≈ 12.2 µg/mL); against Staphylococcus aureus, 22.7 µM (≈ 12.5 µg/mL); with Enterococcus [3], > 45.5 µM. Besides, in series [2], the NCC was 56%. The ΔTm in the series with Nucleic Acid came out at 30.
